{"source": "ChEMBL document CHEMBL5678810", "key": {"[1]": {"system": "Tyrosine-protein kinase ABL1 (Homo sapiens), P00519 [T315I]", "test": "Inhibition of T7 bacteriophage fused human nonphosphorylated ABL1 T315I mutant at 10 uM by KINOMEscan analysis relative to control"}, "[2]": {"target": "Aurora kinase A (Homo sapiens) (UniProt O14965)", "test": "Inhibition of T7 bacteriophage fused human AURKA at 10 uM by KINOMEscan analysis relative to control"}, "[3]": {"target": "Bone morphogenetic protein receptor type-1A (Homo sapiens) (UniProt P36894)", "test": "Inhibition of T7 bacteriophage fused human BMPR1A at 10 uM by KINOMEscan analysis relative to control"}, "[4]": {"target": "Calcium/calmodulin-dependent protein kinase type 1G (Homo sapiens) (UniProt Q96NX5)", "test": "Inhibition of T7 bacteriophage fused human CAMK1G at 10 uM by KINOMEscan analysis relative to control"}, "[5]": {"target": "Calcium/calmodulin-dependent protein kinase type II subunit gamma (Homo sapiens) (UniProt Q13555)", "test": "Inhibition of T7 bacteriophage fused human CAMK2G at 10 uM by KINOMEscan analysis relative to control"}, "[6]": {"target": "Cyclin-dependent kinase 7 (Homo sapiens) (UniProt P50613)", "test": "Inhibition of T7 bacteriophage fused human CDK7 at 10 uM by KINOMEscan analysis relative to control"}, "[7]": {"target": "Dual specificity protein kinase CLK3 (Homo sapiens) (UniProt P49761)", "test": "Inhibition of T7 bacteriophage fused human CLK3 at 10 uM by KINOMEscan analysis relative to control"}, "[8]": {"target": "Serine/threonine-protein kinase 17A (Homo sapiens) (UniProt Q9UEE5)", "test": "Inhibition of T7 bacteriophage fused human DRAK1 at 10 uM by KINOMEscan analysis relative to control"}, "[9]": {"target": "Ephrin type-B receptor 2 (Homo sapiens) (UniProt P29323)", "test": "Inhibition of T7 bacteriophage fused human EPHB2 at 10 uM by KINOMEscan analysis relative to control"}, "[10]": {"target": "Homeodomain-interacting protein kinase 4 (Homo sapiens) (UniProt Q8NE63)", "test": "Inhibition of T7 bacteriophage fused human HIPK4 at 10 uM by KINOMEscan analysis relative to control"}, "[11]": {"target": "Mitogen-activated protein kinase kinase kinase kinase 1 (Homo sapiens) (UniProt Q92918)", "sequence (Q92918 whole entry, looked up, the tested form may be a part)": "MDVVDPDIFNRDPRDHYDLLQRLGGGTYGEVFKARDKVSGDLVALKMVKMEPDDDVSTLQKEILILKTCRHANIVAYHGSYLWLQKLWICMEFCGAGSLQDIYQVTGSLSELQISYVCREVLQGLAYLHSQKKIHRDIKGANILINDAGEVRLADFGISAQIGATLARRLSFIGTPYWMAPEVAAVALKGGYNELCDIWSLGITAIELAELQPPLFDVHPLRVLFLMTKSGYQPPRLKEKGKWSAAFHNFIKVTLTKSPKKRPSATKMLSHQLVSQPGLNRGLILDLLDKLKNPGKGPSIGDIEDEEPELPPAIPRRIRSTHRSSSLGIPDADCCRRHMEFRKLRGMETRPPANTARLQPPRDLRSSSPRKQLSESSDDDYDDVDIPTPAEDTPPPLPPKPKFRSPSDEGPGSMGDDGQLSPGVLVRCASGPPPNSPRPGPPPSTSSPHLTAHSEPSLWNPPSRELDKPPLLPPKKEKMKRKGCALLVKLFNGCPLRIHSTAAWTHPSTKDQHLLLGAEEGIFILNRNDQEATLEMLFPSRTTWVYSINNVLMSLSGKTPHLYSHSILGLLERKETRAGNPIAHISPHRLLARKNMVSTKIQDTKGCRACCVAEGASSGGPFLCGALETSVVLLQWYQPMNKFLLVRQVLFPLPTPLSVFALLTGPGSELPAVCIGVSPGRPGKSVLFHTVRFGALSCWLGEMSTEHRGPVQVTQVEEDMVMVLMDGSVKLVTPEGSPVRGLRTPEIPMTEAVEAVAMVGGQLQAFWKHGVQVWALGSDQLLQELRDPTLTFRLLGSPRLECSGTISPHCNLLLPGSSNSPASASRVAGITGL", "test": "Inhibition of T7 bacteriophage fused human HPK1 at 10 uM by KINOMEscan analysis relative to control"}, "[12]": {"system": "Phosphatidylinositol 4,5-bisphosphate 3-kinase catalytic subunit alpha isoform (Homo sapiens), P42336 [H1047L]", "test": "Inhibition of T7 bacteriophage fused human PIK3CA H1047L mutant at 10 uM by KINOMEscan analysis relative to control"}, "[13]": {"system": "Phosphatidylinositol 4,5-bisphosphate 3-kinase catalytic subunit alpha isoform (Homo sapiens), P42336 [H1047Y]", "sequence (P42336 whole entry H1047Y, the tested form may be a part, canonical isoform)": "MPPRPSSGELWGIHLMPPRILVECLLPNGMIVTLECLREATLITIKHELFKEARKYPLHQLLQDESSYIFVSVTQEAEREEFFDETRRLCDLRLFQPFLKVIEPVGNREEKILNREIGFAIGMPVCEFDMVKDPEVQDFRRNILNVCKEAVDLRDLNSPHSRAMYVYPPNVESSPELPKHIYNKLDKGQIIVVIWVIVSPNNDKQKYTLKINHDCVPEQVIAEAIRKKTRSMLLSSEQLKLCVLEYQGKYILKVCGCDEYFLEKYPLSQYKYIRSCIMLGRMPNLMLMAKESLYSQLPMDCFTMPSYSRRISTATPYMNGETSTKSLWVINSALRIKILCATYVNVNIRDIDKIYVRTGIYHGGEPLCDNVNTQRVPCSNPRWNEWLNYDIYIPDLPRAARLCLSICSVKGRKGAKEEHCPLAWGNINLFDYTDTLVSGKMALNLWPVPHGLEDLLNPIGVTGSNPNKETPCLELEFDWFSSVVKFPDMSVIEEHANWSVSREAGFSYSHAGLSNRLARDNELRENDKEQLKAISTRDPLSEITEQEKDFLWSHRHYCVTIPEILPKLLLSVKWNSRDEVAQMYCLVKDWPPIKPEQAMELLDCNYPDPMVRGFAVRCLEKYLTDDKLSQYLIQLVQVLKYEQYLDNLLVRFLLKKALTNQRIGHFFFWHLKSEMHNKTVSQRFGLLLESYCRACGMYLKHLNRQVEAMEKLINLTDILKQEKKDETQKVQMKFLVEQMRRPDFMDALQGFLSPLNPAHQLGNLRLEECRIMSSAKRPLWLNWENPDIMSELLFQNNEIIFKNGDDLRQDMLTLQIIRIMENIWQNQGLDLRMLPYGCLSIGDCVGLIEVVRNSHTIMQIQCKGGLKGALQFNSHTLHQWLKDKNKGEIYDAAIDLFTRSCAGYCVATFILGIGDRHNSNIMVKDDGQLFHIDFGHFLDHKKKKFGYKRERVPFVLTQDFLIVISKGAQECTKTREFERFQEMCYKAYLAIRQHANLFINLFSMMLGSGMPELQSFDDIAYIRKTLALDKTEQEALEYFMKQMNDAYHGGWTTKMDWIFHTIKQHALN", "test": "Inhibition of T7 bacteriophage fused human PIK3CA H1047Y mutant at 10 uM by KINOMEscan analysis relative to control"}, "[14]": {"system": "Phosphatidylinositol 4,5-bisphosphate 3-kinase catalytic subunit alpha isoform (Homo sapiens), P42336 [M1043I]", "test": "Inhibition of T7 bacteriophage fused human PIK3CA M1043I mutant at 10 uM by KINOMEscan analysis relative to control"}, "[15]": {"target": "cAMP-dependent protein kinase catalytic subunit alpha (Homo sapiens) (UniProt P17612)", "test": "Inhibition of T7 bacteriophage fused human PKAC-alpha at 10 uM by KINOMEscan analysis relative to control"}, "[16]": {"target": "Serine/threonine-protein kinase N1 (Homo sapiens) (UniProt Q16512)", "test": "Inhibition of T7 bacteriophage fused human PKN1 at 10 uM by KINOMEscan analysis relative to control"}, "[17]": {"target": "cAMP-dependent protein kinase catalytic subunit PRKX (Homo sapiens) (UniProt P51817)", "test": "Inhibition of T7 bacteriophage fused human PRKX at 10 uM by KINOMEscan analysis relative to control"}, "[18]": {"target": "Proto-oncogene tyrosine-protein kinase receptor Ret (Homo sapiens) (UniProt P07949)", "test": "Inhibition of T7 bacteriophage fused human RET at 10 uM by KINOMEscan analysis relative to control"}, "[19]": {"target": "Serine/threonine-protein kinase RIO1 (Homo sapiens) (UniProt Q9BRS2)", "test": "Inhibition of T7 bacteriophage fused human RIOK1 at 10 uM by KINOMEscan analysis relative to control"}, "[20]": {"target": "Ribosomal protein S6 kinase alpha-4 (Homo sapiens) (UniProt O75676)", "sequence (O75676 whole entry, looked up, the tested form may be a part)": "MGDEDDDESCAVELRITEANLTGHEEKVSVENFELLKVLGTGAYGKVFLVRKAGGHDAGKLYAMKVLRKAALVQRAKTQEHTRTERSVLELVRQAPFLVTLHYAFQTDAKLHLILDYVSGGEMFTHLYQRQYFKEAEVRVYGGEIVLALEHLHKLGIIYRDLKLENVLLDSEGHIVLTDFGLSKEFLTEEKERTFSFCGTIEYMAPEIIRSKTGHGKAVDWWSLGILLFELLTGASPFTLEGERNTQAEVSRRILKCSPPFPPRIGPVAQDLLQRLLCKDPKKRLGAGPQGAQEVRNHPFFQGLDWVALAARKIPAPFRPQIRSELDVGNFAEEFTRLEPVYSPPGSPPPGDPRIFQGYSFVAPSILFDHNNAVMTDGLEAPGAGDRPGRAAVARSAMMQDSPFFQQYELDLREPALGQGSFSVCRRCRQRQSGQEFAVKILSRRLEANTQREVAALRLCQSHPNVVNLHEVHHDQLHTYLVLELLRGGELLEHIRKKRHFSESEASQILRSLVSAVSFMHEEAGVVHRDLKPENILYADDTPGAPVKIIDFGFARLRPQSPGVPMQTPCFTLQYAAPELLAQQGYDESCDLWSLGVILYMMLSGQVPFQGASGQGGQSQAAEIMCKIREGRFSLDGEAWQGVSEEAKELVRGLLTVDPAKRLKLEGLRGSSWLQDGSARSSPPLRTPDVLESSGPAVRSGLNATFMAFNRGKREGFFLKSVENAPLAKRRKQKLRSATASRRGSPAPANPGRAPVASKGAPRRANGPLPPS", "test": "Inhibition of T7 bacteriophage fused human N-terminal RPS6KA4 Kinase domain-1 at 10 uM by KINOMEscan analysis relative to control"}, "[21]": {"target": "Ribosomal protein S6 kinase alpha-4 (Homo sapiens) (UniProt O75676)", "test": "Inhibition of T7 bacteriophage fused human C-terminal RPS6KA4 Kinase domain-2 at 10 uM by KINOMEscan analysis relative to control"}, "[22]": {"target": "Serine/threonine-protein kinase 36 (Homo sapiens) (UniProt Q9NRP7)", "test": "Inhibition of T7 bacteriophage fused human STK36 at 10 uM by KINOMEscan analysis relative to control"}, "[23]": {"target": "Tyrosine-protein kinase CSK (Homo sapiens) (UniProt P41240)", "test": "Inhibition of T7 bacteriophage fused human CSK at 10 uM by KINOMEscan analysis relative to control; values are per cent of control"}, "[24]": {"target": "Fibroblast growth factor receptor 3 (Homo sapiens) (UniProt P22607)", "sequence (P22607 23-806 limits assumed)": "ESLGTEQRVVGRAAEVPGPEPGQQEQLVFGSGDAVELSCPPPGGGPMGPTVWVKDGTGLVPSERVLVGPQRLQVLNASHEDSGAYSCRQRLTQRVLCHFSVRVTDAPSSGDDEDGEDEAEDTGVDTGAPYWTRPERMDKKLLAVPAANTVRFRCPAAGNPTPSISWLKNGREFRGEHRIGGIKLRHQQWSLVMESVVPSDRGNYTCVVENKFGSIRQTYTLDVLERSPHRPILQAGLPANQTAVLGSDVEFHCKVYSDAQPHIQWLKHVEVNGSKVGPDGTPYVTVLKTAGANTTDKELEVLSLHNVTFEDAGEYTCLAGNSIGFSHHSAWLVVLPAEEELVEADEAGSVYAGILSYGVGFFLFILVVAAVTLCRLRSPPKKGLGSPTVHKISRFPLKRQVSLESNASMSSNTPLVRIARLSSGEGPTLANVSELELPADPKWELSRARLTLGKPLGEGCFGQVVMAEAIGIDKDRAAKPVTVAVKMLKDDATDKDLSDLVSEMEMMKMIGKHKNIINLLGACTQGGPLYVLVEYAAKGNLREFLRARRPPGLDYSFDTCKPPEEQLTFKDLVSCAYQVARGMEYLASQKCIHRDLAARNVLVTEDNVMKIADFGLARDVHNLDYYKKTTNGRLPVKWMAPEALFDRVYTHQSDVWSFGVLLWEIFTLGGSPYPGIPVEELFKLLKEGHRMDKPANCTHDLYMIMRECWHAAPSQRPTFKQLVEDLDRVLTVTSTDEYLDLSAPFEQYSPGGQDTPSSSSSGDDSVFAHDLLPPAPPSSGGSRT", "test": "Inhibition of T7 bacteriophage fused human FGFR3 at 10 uM by KINOMEscan analysis relative to control; values are per cent of control"}, "[25]": {"target": "Serine/threonine-protein kinase LATS2 (Homo sapiens) (UniProt Q9NRM7)", "test": "Inhibition of T7 bacteriophage fused human LATS2 at 10 uM by KINOMEscan analysis relative to control; values are per cent of control"}, "[26]": {"system": "Epidermal growth factor receptor (Homo sapiens), P00533 [UNDEFINED MUTATION]", "sequence (P00533 whole entry, looked up, stated change not applied, the tested form may be a part)": "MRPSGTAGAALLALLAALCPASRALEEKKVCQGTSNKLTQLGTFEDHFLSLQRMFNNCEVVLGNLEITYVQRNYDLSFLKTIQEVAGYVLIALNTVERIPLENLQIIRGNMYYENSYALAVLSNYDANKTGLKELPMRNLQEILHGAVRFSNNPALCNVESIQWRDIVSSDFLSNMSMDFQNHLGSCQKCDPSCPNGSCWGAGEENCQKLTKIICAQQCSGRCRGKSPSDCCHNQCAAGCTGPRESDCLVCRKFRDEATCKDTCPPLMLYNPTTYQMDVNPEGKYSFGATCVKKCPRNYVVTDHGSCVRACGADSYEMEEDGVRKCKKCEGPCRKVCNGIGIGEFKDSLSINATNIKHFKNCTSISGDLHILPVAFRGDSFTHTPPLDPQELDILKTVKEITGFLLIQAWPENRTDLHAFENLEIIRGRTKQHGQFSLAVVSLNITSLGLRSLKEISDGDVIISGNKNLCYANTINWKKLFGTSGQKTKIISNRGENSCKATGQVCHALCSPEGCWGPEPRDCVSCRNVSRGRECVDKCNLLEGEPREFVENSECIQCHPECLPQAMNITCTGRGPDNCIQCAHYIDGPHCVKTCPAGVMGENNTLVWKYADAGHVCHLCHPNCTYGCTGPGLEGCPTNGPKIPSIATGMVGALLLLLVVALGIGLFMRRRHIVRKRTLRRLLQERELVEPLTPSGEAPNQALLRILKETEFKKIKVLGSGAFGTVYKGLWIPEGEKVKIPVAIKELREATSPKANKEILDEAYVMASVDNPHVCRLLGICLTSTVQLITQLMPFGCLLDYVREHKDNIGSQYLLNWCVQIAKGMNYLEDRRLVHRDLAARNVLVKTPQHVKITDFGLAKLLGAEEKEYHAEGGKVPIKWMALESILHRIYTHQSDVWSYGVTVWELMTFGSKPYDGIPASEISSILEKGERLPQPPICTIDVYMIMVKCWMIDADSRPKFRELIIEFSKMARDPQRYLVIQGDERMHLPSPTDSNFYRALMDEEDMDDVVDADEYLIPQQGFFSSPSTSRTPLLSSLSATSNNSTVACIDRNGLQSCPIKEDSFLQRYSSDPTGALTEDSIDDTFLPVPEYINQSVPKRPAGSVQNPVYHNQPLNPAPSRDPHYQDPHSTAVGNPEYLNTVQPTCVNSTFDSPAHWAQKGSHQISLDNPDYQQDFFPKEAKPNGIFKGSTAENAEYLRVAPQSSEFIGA", "test": "Inhibition of T7 bacteriophage fused human EGFR L747/E749del/A750P mutant at 10 uM by KINOMEscan analysis relative to control; values are per cent of control"}, "[27]": {"system": "Leucine-rich repeat serine/threonine-protein kinase 2 (Homo sapiens), Q5S007 [A2016T]", "test": "Inhibition of drug-resistant GFP-tagged LRRK2 A2016T mutant phosphorylation at Ser935 residue (unknown origin) transfected in HEK293 cells upto 3 uM incubated for 90 mins by immunoblot analysis", "type": "cell-based", "how_it_was_run": "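HEK293 cells stably expressing GFP-LRRK2 variants, grown in DMEM with 10% FBS, 2 mM glutamine and penicillin/streptomycin. Compound added from DMSO stock (final DMSO ≤1%) at increasing concentrations for 90 min, DMSO control. Cells were PBS-washed and lysed in Triton X-100 lysis buffer. Lysates were run on 8% SDS-PAGE and immunoblotted with rabbit monoclonals against pSer910, pSer935 and total LRRK2.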"}, "[28]": {"target": "Phosphatidylinositol 5-phosphate 4-kinase type-2 gamma (Homo sapiens) (UniProt Q8TBX8)", "sequence (Q8TBX8 whole entry)": "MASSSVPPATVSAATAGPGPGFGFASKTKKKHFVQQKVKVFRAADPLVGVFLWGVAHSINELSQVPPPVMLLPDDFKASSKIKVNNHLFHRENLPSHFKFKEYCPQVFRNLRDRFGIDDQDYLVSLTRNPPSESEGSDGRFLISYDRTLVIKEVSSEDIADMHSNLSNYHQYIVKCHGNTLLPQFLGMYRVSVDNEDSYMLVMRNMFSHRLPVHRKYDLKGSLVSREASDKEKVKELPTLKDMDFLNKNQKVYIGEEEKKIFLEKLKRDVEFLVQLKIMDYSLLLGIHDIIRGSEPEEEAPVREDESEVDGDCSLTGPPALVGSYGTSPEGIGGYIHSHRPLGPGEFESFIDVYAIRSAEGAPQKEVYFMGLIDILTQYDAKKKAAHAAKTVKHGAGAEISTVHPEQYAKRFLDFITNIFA", "test": "Inhibition of PIP4K2C ATP labeling site harboring TLVIkEVSSEDIADMHSNLSNYHQYIVK in human PC-3 cell lysate at 10 uM by KiNativ profiling analysis relative to control", "type": "subcellular"}}, "note": "The source made the active and inactive calls. No cut-off for these calls is given here."}
{"smiles": "COc1cc(N2CCC(N3CCN(C)CC3)CC2)ccc1Nc1ncc2c(n1)N(C)c1ccccc1C(=O)N2C", "values": [{"measurement": "inhibition", "setting": "[1]", "result": 100, "unit": "%"}, {"measurement": "inhibition", "setting": "[2]", "result": 1.2, "unit": "%"}, {"measurement": "inhibition", "setting": "[3]", "result": 100, "unit": "%"}, {"measurement": "inhibition", "setting": "[4]", "result": 74, "unit": "%"}, {"measurement": "inhibition", "setting": "[5]", "result": 47, "unit": "%"}, {"measurement": "inhibition", "setting": "[6]", "result": 86, "unit": "%"}, {"measurement": "inhibition", "setting": "[7]", "result": 95, "unit": "%"}, {"measurement": "inhibition", "setting": "[8]", "result": 100, "unit": "%"}, {"measurement": "inhibition", "setting": "[9]", "result": 100, "unit": "%"}, {"measurement": "inhibition", "setting": "[10]", "result": 100, "unit": "%"}, {"measurement": "inhibition", "setting": "[11]", "result": 100, "unit": "%"}, {"measurement": "inhibition", "setting": "[12]", "result": 20, "unit": "%"}, {"measurement": "inhibition", "setting": "[13]", "result": 71, "unit": "%"}, {"measurement": "inhibition", "setting": "[14]", "result": 65, "unit": "%"}, {"measurement": "inhibition", "setting": "[15]", "result": 100, "unit": "%"}, {"measurement": "inhibition", "setting": "[16]", "result": 100, "unit": "%"}, {"measurement": "inhibition", "setting": "[17]", "result": 99, "unit": "%"}, {"measurement": "inhibition", "setting": "[18]", "result": 100, "unit": "%"}, {"measurement": "inhibition", "setting": "[19]", "result": 100, "unit": "%"}, {"measurement": "inhibition", "setting": "[20]", "result": 100, "unit": "%"}, {"measurement": "inhibition", "setting": "[21]", "result": 46, "unit": "%"}, {"measurement": "inhibition", "setting": "[22]", "result": 97, "unit": "%"}, {"measurement": "residual activity", "setting": "[23]", "result": 90, "unit": "%"}, {"measurement": "residual activity", "setting": "[24]", "result": 80, "unit": "%"}, {"measurement": "residual activity", "setting": "[25]", "result": 95, "unit": "%"}, {"measurement": "residual activity", "setting": "[26]", "result": 78, "unit": "%"}]}
{"smiles": "CCOc1cc(C(=O)N2CCC(N3CCN(C)CC3)CC2)ccc1Nc1ncc2c(n1)N(C1CCCC1)c1ccccc1C(=O)N2C", "values": [{"measurement": "inhibition", "setting": "[27]", "result": "inactive"}]}
{"smiles": "COc1cc(C(=O)N2CCC(N3CCN(C)CC3)CC2)ccc1Nc1ncc2c(n1)N(C1CCCC1)c1ccccc1C(=O)N2C", "values": [{"measurement": "inhibition", "setting": "[28]", "result": -0.1, "unit": "%"}]}
